Consider four compounds from ChEMBL document CHEMBL1144276, “Synthesis and in vitro selective anti-Helicobacter pylori activity of pyrazoline derivatives” (2005).

By MIC50 is commonly meant an inhibitory concentration at the 50% level, which refers to growth in some studies and to a panel of isolates in others. High values mean weaker potency, low ones greater potency. Usually MIC90 stands for an inhibitory concentration at the 90% level, which refers to growth in some studies and to a panel of isolates in others. The low end stands for higher susceptibility, the high end for lower susceptibility. The term MIC denotes the smallest concentration in the dilution series that meets the test's criterion for growth inhibition. Higher therefore signals a less susceptible organism.

What all share (format): functional
For assay [1], the system named is Helicobacter pylori. As to the kind of experiment: Minimal inhibitory concentration against 17 strains of Helicobacter pylori. The gist of the method: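 Agar dilution against 16 clinical isolates plus reference strain NCTC 11637 (four metronidazole-resistant). Twofold serial dilutions in Columbia agar with 10% horse serum and 0.25% yeast extract, 128 to 0.0039 µg/mL, plates made fresh. Inoculum: 72 h growth suspended in Wilkins Chalgren broth at 0.5 McFarland, 5 µL multipoint spots; 37 °C, 72 h, microaerobic (10% CO2).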

The test system of assay [2] is Helicobacter pylori. As to the kind of experiment: Minimal inhibitory concentration against metronidazole resistant Helicobacter pylori NCTC 11637 strain. The gist of the method:
(§1)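 Agar dilution. Columbia agar with 10% horse serum and 0.25% yeast extract holds serial twofold dilutions of compound, 128 to 0.0039 µg/mL, and plates are made on the day of use. Inoculum is 72 h growth suspended in Wilkins Chalgren broth to 0.5 McFarland, applied as 5 µL by multipoint inoculator. Plates are incubated 72 h at 37 °C, microaerobic (10% CO2).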

The test system of assay [3] is Helicobacter pylori. Briefly: Minimal inhibitory concentration against metronidazole resistant Helicobacter pylori 20 strain. The gist of the method: as §1
For assay [4], the system named is Helicobacter pylori. Briefly: Minimal inhibitory concentration against metronidazole resistant Helicobacter pylori 19 strain. Summed up: as §1
The subject of assay [5] is Helicobacter pylori. Briefly: Minimal inhibitory concentration against metronidazole resistant Helicobacter pylori 8 strain. Summed up: as §1

Molecules are shown by their SMILES. Converted amounts (≈) assume the structure as drawn.

Take `COc1ccccc1C1CC(c2ccc(O)cc2)=NN1C(C)=O` (configuration not stated): in assay [1], the MIC50 worked out at 8 µg/mL (≈ 25.8 µM) and the MIC90 stood at 16 µg/mL (≈ 51.6 µM).
On the same counts, the results for `CC(=O)N1N=C(c2c(O)cccc2O)CC1c1ccc(C)cc1` (configuration not stated) are 32 µg/mL (≈ 103 µM) and 128 µg/mL (≈ 412 µM).
On the same counts, the results for `CC(=O)N1N=C(c2ccccc2)CC1c1ccc(Cl)cc1` (configuration not stated) are 4 µg/mL (≈ 13.4 µM) and 8 µg/mL (≈ 26.8 µM).
With `Cc1ncc([N+](=O)[O-])n1CCO` [METRONIDAZOLE], the MIC in assay [2], in assay [3], in assay [4] and in assay [5] was 64 µg/mL (≈ 374 µM) in each case. Besides, in assay [1], the MIC50 was found to be 0.5 µg/mL (≈ 2.92 µM). This compound also came in with an MIC90 in assay [1] of 64 µg/mL (≈ 374 µM).
